Reference: ChEMBL document CHEMBL3393001, “Flavonoids as noncompetitive inhibitors of Dengue virus NS2B-NS3 protease: inhibition kinetics and docking studies” (Bioorg Med Chem, 2015)
pIC50, pKd, pKi: −log10 of the molar value. In brackets after ≈: the same amount, converted by molar mass.

Experiments:
[1] = system: dengue virus type 2; test: Antiviral activity against dengue virus 2 infected in african green monkey Vero cells assessed as reduction in viral replication dosed after adsorption with 200 FFU of virus for 1 hour by foci forming unit reduction assay; type: functional, organism-based
[2] = Inhibition of dengue virus 3 NS2B-NS3 serine protease assessed as reduction in hydrolysis of Boc-Gly-Arg-Arg-7-amino-4-methylcumarin substrate; set-up: species or system dengue virus type 3
Method in brief: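 Recombinant DENV3 NS2B-NS3 (50 nM) was run in 50 mM Tris HCl pH 9.0 with 1 mM CHAPS and 100 substrate. Compounds in DMSO were screened at 50 final, with IC50 from serial dilutions over 0.5–200. Three independent determinations in duplicate; background-corrected 2-parameter fit (lower limit 0, upper 100).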

[3] = Inhibition of dengue virus 2 NS2B-NS3 serine protease assessed as reduction in hydrolysis of Boc-Gly-Arg-Arg-7-amino-4-methylcumarin substrate by Dixon plot; set-up: species or system dengue virus type 2
Method in brief: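 Recombinant DENV2 NS2B-NS3 at 47.63 nM in 200 mM Tris-HCl pH 9.5, 6 mM NaCl, 30% glycerol. Boc-Gly-Arg-Arg-AMC at 25–200 µM with inhibitor fixed at 10–32 µM; AMC release read at ex 380/em 460 nm. Analysed by Lineweaver-Burk and Dixon plots, with Ki = Kiapp/(1+[S]/Km), [S] […] Mean of three independent assays.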

[4] = Inhibition of dengue virus 3 NS2B-NS3 serine protease assessed as reduction in hydrolysis of Boc-Gly-Arg-Arg-7-amino-4-methylcumarin substrate by Dixon plot; set-up: species or system dengue virus type 3
[5] = Inhibition of dengue virus 2 NS2B-NS3 serine protease assessed as reduction in hydrolysis of Boc-Gly-Arg-Arg-7-amino-4-methylcumarin substrate; set-up: species or system dengue virus type 2
[6] = Non-competitive inhibition of dengue virus 2 NS2B-NS3 serine protease assessed as reduction in hydrolysis of Boc-Gly-Arg-Arg-7-amino-4-methylcumarin substrate by Lineweaver-Burk plot and Dixon plot; set-up: species or system dengue virus type 2
[7] = Binding affinity to NT-647-NHS fluorescent dye-labeled dengue virus 3 NS2B-NS3 serine protease incubated for 10 mins by microscale thermophoresis method; set-up: species or system dengue virus type 3
Method in brief: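 Recombinant DENV3 NS2B-NS3, dye-labeled, mixed 1:1 with ligand dilutions to a final 25 nM protein and 0.06–1000 µM ligand. Buffer: 50 mM Tris-HCl pH 9.0, 1 mM CHAPS, plus 10% DMSO and 0.05% Tween 20 on the ligand side only. After 10 min, capillary thermophoresis was measured. KD came from data fitting, mean of three independent assays.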

O=c1cc(-c2ccccc2)oc2cc(O)c(O)c(O)c12 [BAICALEIN]
IC50 [1]: 6.46 µg/mL (≈ 23.9 µM)

O=c1c(O)c(-c2ccc(O)c(O)c2)oc2cc(O)ccc12 [FISETIN]
IC50 [1]: 55 µg/mL (≈ 192 µM)

O=c1c(O[C@@H]2O[C@H](CO)[C@@H](O)[C@H](O)[C@H]2O)c(-c2ccc(O)c(O)c2)oc2cc(O)cc(O)c12 [ISOQUERCETIN]
pIC50 [2]: 4.37 | pKi [3]: 4.59 | pKi [4]: 4.43 | pIC50 [5]: 4.36

O=c1c(O)c(-c2ccc(O)cc2)oc2cc(O)cc(O)c12 [KAEMPFEROL]
pIC50 [2]: 4.56 | pKi [3]: 4.65 | pKi [4]: 4.62 | pIC50 [5]: 4.42

O=c1c(O)c(-c2cc(O)c(O)c(O)c2)oc2cc(O)cc(O)c12 [MYRICETIN]
pIC50 [2]: 4.53 | pKi [6]: 5.33 | pKi [4]: 4.59 | pIC50 [5]: 4.65

O.O=c1c(O)c(-c2ccc(O)c(O)c2)oc2cc(O)cc(O)c12 [QUERCETIN DIHYDRATE]
pKd [7]: 4.70 | pIC50 [2]: 4.64 | IC50 [1]: 35.7 µg/mL | pKi [3]: 4.68 | pKi [4]: 4.70 | pIC50 [5]: 4.45

C[C@@H]1O[C@@H](Oc2c(-c3ccc(O)c(O)c3)oc3cc(O)cc(O)c3c2=O)[C@H](O)[C@H](O)[C@H]1O [QUERCITRIN]
pIC50 [2]: 4.49 | pKi [3]: 4.59 | pKi [4]: 4.55 | pIC50 [5]: 4.36
